Laboratory results taken from ChEMBL document CHEMBL1125789, “Synthesis and selective class III antiarrhythmic activity of novel N-heteroaralkyl-substituted 1-(aryloxy)-2-propanolamine and related propylamine derivatives” (J Med Chem, 1991).

Experiments:
Canis familiaris [1] = test: Atrial conduction time by the compound in open chest anesthetized dog, after iv administration at a dose of 0.25 mg/kg.; format: functional, Canis lupus familiaris, Cardiac atrium
Outline: (§1)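 Mongrel dogs anesthetized with sodium pentobarbital (30 mg/kg iv, then 5 mg/kg per h), chest opened, paced at BCL 300 ms. Atrial conduction time was taken as the interval between electrograms recorded at the proximal and distal sites of the atrial recording electrode array, before and after iv or intraduodenal dosing. Values are changes from control.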

Canis familiaris [2] = organism: Canis familiaris; test: Maximum rate of rise of the upstroke of transmembrane potential, in canine Purkinje Fibers at a concentration of 0.03 uM at 1000 ms (simulating normal heart rate); format: functional; settings: Canis lupus familiaris, Purkinje fiber
Outline: (§2)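 Isolated canine Purkinje fiber bundles were driven by square-wave pulses 2.0 ms long at 2× threshold and equilibrated ≥1 h to steady state. Each concentration was superfused 45–60 min before recording, and action potentials were sampled at 4–6 sites per fiber in control and after drug, giving Vmax and APD to −60 mV.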

Canis familiaris [3] = organism: Canis familiaris; test: Maximum rate of rise of the upstroke of transmembrane potential, in canine Purkinje Fibers at a concentration of 0.03 uM at 300 ms (simulating tachycardia); format: functional; settings: Canis lupus familiaris, Purkinje fiber; outline: as §2
Canis familiaris [4] = organism: Canis familiaris; test: Repolarization to reach -60mV, in canine Purkinje Fibers at a concentration of 0.01 uM at 300 ms (simulating tachycardia); format: functional, Canis lupus familiaris, Purkinje fiber; outline: as §2
Canis familiaris [5] = test: Ventricular effective refractory period by the compound in open chest anesthetized dog, after iv administration at a dose of 0.50 mg/kg.; format: functional, Canis lupus familiaris, Heart; settings: dose 0.5 mg/kg
Canis familiaris [6] = organism: Canis familiaris; test: Maximum rate of rise of the upstroke of transmembrane potential, in canine Purkinje Fibers at a concentration of 0.01 uM at 1000 ms (simulating normal heart rate); format: functional; settings: Canis lupus familiaris, Purkinje fiber; outline: as §2
Canis familiaris [7] = test: Atrial effective refractory period by the compound in open chest anesthetized dog, after iv administration at a dose of 0.50 mg/kg.; format: functional, Canis lupus familiaris, Cardiac atrium; settings: dose 0.5 mg/kg
Outline: (§3)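 Open-chest mongrel dogs under sodium pentobarbital anesthesia (30 mg/kg iv plus 5 mg/kg per h), paced at basic cycle length 300 ms. Atrial effective refractory period was determined by electrical stimulation before and after iv or intraduodenal compound and reported as change from control.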

Canis familiaris [8] = test: Mean arterial pressure by the compound in open chest anesthetized dog, after iv administration at a dose of 0.05 mg/kg.; format: functional, Canis lupus familiaris, Artery
Outline: (§4)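 Hemodynamics (heart rate, mean arterial pressure) recorded in pentobarbital-anesthetized (30 mg/kg iv, 5 mg/kg per h maintenance) open-chest mongrel dogs during the refractoriness study at BCL 300 ms. Readings were taken before and after iv or intraduodenal compound and expressed as change from control.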

Canis familiaris [9] = test: Atrial effective refractory period by the compound in open chest anesthetized dog, after iv administration at a dose of 0.05 mg/kg.; format: functional, Canis lupus familiaris, Cardiac atrium; outline: as §3
Canis familiaris [10] = organism: Canis familiaris; test: repolarization to reach -60mV, in canine Purkinje Fibers at a concentration of 0.10 uM at 1000 ms (simulating normal heart rate); format: functional, Canis lupus familiaris, Purkinje fiber
Outline: (§5)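 Purkinje fiber bundles were stimulated with square-wave current pulses of 2.0 ms at twice threshold and equilibrated for at least 1 h, or until action potential parameters were steady. Each concentration was superfused for 45-60 min to reach steady state. Action potentials were recorded at four to six sites per fiber, under control and after drug.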

Canis familiaris [11] = organism: Canis familiaris; test: Maximum rate of rise of the upstroke of transmembrane potential, in canine Purkinje Fibers at a concentration of 0.10 uM at 300 ms (simulating tachycardia); format: functional; settings: Canis lupus familiaris, Purkinje fiber; outline: as §2
Canis familiaris [12] = organism: Canis familiaris; test: Maximum rate of rise of the upstroke of transmembrane potential, in canine Purkinje Fibers at a concentration of 0.10 uM at 1000 ms (simulating normal heart rate); format: functional; settings: Canis lupus familiaris, Purkinje fiber; outline: as §2
Canis familiaris [13] = test: Heart beat by the compound in open chest anesthetized dog, after iv administration at a dose of 0.50 mg/kg.; format: functional, Canis lupus familiaris; settings: dose 0.5 mg/kg; outline: as §4
Canis familiaris [14] = test: Heart beat by the compound in open chest anesthetized dog, after iv administration at a dose of 0.25 mg/kg.; format: functional, Canis lupus familiaris; outline: as §4
Canis familiaris [15] = organism: Canis familiaris; test: Maximum rate of rise of the upstroke of transmembrane potential, in canine Purkinje Fibers at a concentration of 0.01 uM at 300 ms (simulating tachycardia); format: functional; settings: Canis lupus familiaris, Purkinje fiber; outline: as §2
Canis familiaris [16] = test: Atrial conduction time by the compound in open chest anesthetized dog, after iv administration at a dose of 0.05 mg/kg.; format: functional, Canis lupus familiaris, Cardiac atrium; outline: as §1
Canis familiaris [17] = test: Ventricular effective refractory period by the compound in open chest anesthetized dog, after iv administration at a dose of 0.25 mg/kg.; format: functional, Canis lupus familiaris, Heart
Canis familiaris [18] = test: Atrial effective refractory period by the compound in open chest anesthetized dog, after iv administration at a dose of 0.25 mg/kg.; format: functional, Canis lupus familiaris, Cardiac atrium; outline: as §3
Canis familiaris [19] = test: Ventricular effective refractory period by the compound in open chest anesthetized dog, after iv administration at a dose of 0.05 mg/kg.; format: functional, Canis lupus familiaris, Heart
Canis familiaris [20] = organism: Canis familiaris; test: repolarization to reach -60mV, in canine Purkinje Fibers at a concentration of 0.01 uM at 1000 ms (simulating normal heart rate); format: functional, Canis lupus familiaris, Purkinje fiber; outline: as §5
Canis familiaris [21] = test: Mean arterial pressure by the compound in open chest anesthetized dog, after iv administration at a dose of 0.25 mg/kg.; format: functional, Canis lupus familiaris, Artery; outline: as §4
Canis familiaris [22] = test: Ventricular conduction time by the compound in open chest anesthetized dog, after iv administration at a dose of 0.50 mg/kg.; format: functional, Canis lupus familiaris, Heart; settings: dose 0.5 mg/kg
Outline: (§6)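 Mongrel dogs were anesthetized with sodium pentobarbital (30 mg/kg iv, then 5 mg/kg per h), the chest opened, and the heart paced at BCL 300 ms. Compound was given iv or intraduodenally. Ventricular conduction time was taken as the interval between electrograms at the proximal and distal sites of the recording electrode array. 2-5 dogs per dose.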

Canis familiaris [23] = test: Atrial conduction time by the compound in open chest anesthetized dog, after iv administration at a dose of 0.50 mg/kg.; format: functional, Canis lupus familiaris, Cardiac atrium; settings: dose 0.5 mg/kg; outline: as §1
Canis familiaris [24] = organism: Canis familiaris; test: repolarization to reach -60mV, in canine Purkinje Fibers at a concentration of 0.03 uM at 1000 ms (simulating normal heart rate); format: functional, Canis lupus familiaris, Purkinje fiber; outline: as §5
Canis familiaris [25] = test: Heart beat by the compound in open chest anesthetized dog, after iv administration at a dose of 0.05 mg/kg.; format: functional, Canis lupus familiaris; outline: as §4
Canis familiaris [26] = test: Ventricular conduction time by the compound in open chest anesthetized dog, after iv administration at a dose of 0.25 mg/kg.; format: functional, Canis lupus familiaris, Heart; outline: as §6
Canis familiaris [27] = organism: Canis familiaris; test: Repolarization to reach -60mV, in canine Purkinje Fibers at a concentration of 0.10 uM at 300 ms (simulating tachycardia); format: functional, Canis lupus familiaris, Purkinje fiber; outline: as §2
Canis familiaris [28] = test: Ventricular conduction time by the compound in open chest anesthetized dog, after iv administration at a dose of 0.05 mg/kg.; format: functional, Canis lupus familiaris, Heart; outline: as §6
Canis familiaris [29] = test: Mean arterial pressure by the compound in open chest anesthetized dog, after iv administration at a dose of 0.50 mg/kg.; format: functional, Canis lupus familiaris, Artery; settings: dose 0.5 mg/kg; outline: as §4

CN(CCOc1ccc(NS(C)(=O)=O)cc1)CCc1ccc(NS(C)(=O)=O)cc1 [DOFETILIDE]
ACT (Canis familiaris [1]): -6 | Vmax (Canis familiaris [2]): 2 | Vmax (Canis familiaris [3]): 7 | APD (Canis familiaris [4]): 22% | VERP (Canis familiaris [5]): 27 | Vmax (Canis familiaris [6]): 4 | AERP (Canis familiaris [7]): 65 | MBP (Canis familiaris [8]): 1 | AERP (Canis familiaris [9]): 46 | APD (Canis familiaris [10]): 85% | Vmax (Canis familiaris [11]): 5 | Vmax (Canis familiaris [12]): 5 | HR (Canis familiaris [13]): -24 | HR (Canis familiaris [14]): -21 | Vmax (Canis familiaris [15]): 4 | ACT (Canis familiaris [16]): -4 | VERP (Canis familiaris [17]): 25 | AERP (Canis familiaris [18]): 60 | VERP (Canis familiaris [19]): 23 | APD (Canis familiaris [20]): 37% | MBP (Canis familiaris [21]): 1 | VCT (Canis familiaris [22]): -4 | ACT (Canis familiaris [23]): -9 | APD (Canis familiaris [24]): 67% | HR (Canis familiaris [25]): -14 | VCT (Canis familiaris [26]): -5 | APD (Canis familiaris [27]): 29% | VCT (Canis familiaris [28]): -4 | MBP (Canis familiaris [29]): -2
